Results from ChEMBL document CHEMBL2440035, “Azetidines and spiro azetidines as novel P2 units in hepatitis C virus NS3 protease inhibitors” (Bioorg Med Chem Lett, 2013).

Experiments:
PBMC = assay: Cytotoxicity against human PBMC; format: cell-based
In short: (§1)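 Cytotoxicity was profiled in three cell types: primary human peripheral blood mononuclear (PBM) cells, CEM (a human T-cell-derived line) and Vero (African green monkey kidney epithelial cells).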

Vero = assay: Cytotoxicity against african green monkey Vero cells; format: cell-based; details: chlorocebus sabaeus; in short: as §1
Huh-7 = assay: Cytotoxicity against human HuH7 cells; format: cell-based
In short: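 Huh7 cytotoxicity measured together with the replicon antiviral assay, by extraction and amplification of ribosomal RNA. Each concentration run in triplicate and reported as mean.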

Hepatitis C virus [1] = assay: Antiviral activity against Hepatitis C virus infected in human HuH7 cells assessed as viral RNA replication; format: functional, organism-based, Hepacivirus hominis; details: Huh-7
In short: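 Subgenomic HCV replicon in Huh7 cells; inhibition of HCV RNA replication measured by extraction and amplification of HCV RNA. Each concentration run in triplicate and reported as mean; EC50 derived.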

CCRF-CEM = assay: Cytotoxicity against human CEM cells; format: cell-based; in short: as §1
Prothrombin = Prothrombin (Homo sapiens, UniProt P00734); assay: Inhibition of human thrombin
Plasminogen = Plasminogen (Homo sapiens, UniProt P00747); assay: Inhibition of human plasmin
Hepatitis C virus [2] = assay: Inhibition of Hepatitis C virus genotype 1b NS3/4A protease A156S mutant; set-up: species or system Hepatitis C virus subtype 1b
In short: (§2)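 Panel of genotype 1b NS3 protease enzymes (wild type and mutants). IC50 and IC90 are averages ± standard error from 2 independent assays. Fold change versus wild type given in parentheses.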

Hepatitis C virus [3] = assay: Inhibition of Hepatitis C virus genotype 1b wild type NS3/4A protease; set-up: species or system Hepatitis C virus subtype 1b; in short: as §2
Hepatitis C virus [4] = assay: Inhibition of Hepatitis C virus genotype 1b NS3/4A protease R155K mutant; set-up: species or system Hepatitis C virus subtype 1b; in short: as §2
Hepatitis C virus [5] = assay: Inhibition of Hepatitis C virus genotype 1b NS3/4A protease D168V mutant; set-up: species or system Hepatitis C virus subtype 1b; in short: as §2
Hepatitis C virus [6] = assay: Inhibition of Hepatitis C virus genotype 1b NS3/4A protease D168A mutant; set-up: species or system Hepatitis C virus subtype 1b; in short: as §2
Hepatitis C virus [7] = assay: Inhibition of Hepatitis C virus genotype 1b NS3/4A protease V170A mutant; set-up: species or system Hepatitis C virus subtype 1b; in short: as §2
Cathepsin S = Cathepsin S (Homo sapiens, UniProt P25774); assay: Inhibition of human cathepsin S
[8] = target: T1, Neutrophil elastase (Homo sapiens) (UniProt P08246); assay: (§3) Inhibition of human neutrophil elastase
T1 sequence (whole entry): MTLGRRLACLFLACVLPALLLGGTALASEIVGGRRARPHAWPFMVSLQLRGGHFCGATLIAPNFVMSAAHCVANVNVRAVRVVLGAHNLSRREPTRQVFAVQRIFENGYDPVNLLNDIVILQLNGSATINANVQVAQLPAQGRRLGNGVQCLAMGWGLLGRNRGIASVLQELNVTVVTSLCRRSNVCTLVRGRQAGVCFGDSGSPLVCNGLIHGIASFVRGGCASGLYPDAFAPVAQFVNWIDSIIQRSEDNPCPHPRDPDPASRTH

Neutrophil elastase = target: T2, Neutrophil elastase (Homo sapiens, UniProt P08246); assay: as §3
T2 sequence (P08246 whole entry): T1 sequence (whole entry)

Hepatitis C virus [9] = assay: Inhibition of Hepatitis C virus genotype 1b NS3/4A protease A156T mutant; set-up: species or system Hepatitis C virus subtype 1b; in short: as §2
Hepatitis C virus [10] = assay: Inhibition of Hepatitis C virus genotype 1b NS3/4A protease V36M mutant; set-up: species or system Hepatitis C virus subtype 1b; in short: as §2

Sequence of Plasminogen (P00747 97-580 limits assumed): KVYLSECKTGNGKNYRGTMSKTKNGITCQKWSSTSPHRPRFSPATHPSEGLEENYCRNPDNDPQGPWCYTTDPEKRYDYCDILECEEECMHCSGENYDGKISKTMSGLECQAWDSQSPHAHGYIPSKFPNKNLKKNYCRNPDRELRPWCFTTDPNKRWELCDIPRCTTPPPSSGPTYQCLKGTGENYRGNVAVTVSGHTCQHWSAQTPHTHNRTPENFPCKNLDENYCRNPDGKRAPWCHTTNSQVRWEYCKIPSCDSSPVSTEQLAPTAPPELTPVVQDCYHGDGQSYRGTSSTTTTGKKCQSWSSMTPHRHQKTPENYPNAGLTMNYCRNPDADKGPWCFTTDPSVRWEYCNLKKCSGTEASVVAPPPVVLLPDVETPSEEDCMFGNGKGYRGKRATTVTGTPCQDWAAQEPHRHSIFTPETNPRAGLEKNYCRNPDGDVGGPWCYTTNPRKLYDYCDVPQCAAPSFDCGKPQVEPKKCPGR
Sequence of Plasminogen (P00747 581-810 limits assumed): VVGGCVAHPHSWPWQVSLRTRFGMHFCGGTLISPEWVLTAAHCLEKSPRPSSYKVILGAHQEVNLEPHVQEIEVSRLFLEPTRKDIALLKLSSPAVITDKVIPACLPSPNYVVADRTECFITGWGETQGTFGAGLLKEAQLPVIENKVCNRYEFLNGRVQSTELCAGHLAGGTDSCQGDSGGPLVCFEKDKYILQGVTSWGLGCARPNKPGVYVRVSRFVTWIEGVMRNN

Row | SMILES | CC50 (PBMC) | CC50 (Vero) | CC50 (Huh-7) | EC50 (Hepatitis C virus [1]) | EC90 (Hepatitis C virus [1]) | CC50 (CCRF-CEM) | also measured
1 | CCCC(NC(=O)C1N(C(=O)[C@@H](NC(=O)NC(C)(C)C)C(C)(C)C)CC12Cc1ccccc1C2)C(=O)C(=O)NC1CC1 (stereo partly specified) | > 100 µM | > 100 µM | 27 µM | 13 µM | 31 µM | – | –
2 | CC(C)(C)[C@H](NC(=O)[C@@H](NC(=O)c1cnccn1)C1CCCCC1)C(=O)N1CC2(Cc3ccccc3C2)C1C(=O)NC(CC1CC1)C(=O)C(=O)NC1CC1 (stereo partly specified) | 12 µM | > 100 µM | – | 0.8 µM | 1.5 µM | 14 µM | –
3 | CCCC(NC(=O)C1N(C(=O)[C@@H](NC(=O)[C@@H](NC(=O)c2cnccn2)C2CCCCC2)C(C)(C)C)CC12Cc1ccccc1C2)C(=O)C(=O)NC1CC1 (stereo partly specified) | > 100 µM | > 100 µM | > 10 µM | > 10 µM | > 10 µM | 72 µM | –
4 | CC(C)(C)NC(=O)N[C@H](C(=O)N1C[C@H]2[C@@H]([C@H]1C(=O)NC(CC1CCC1)C(=O)C(N)=O)C2(C)C)C(C)(C)C (stereo partly specified) [BOCEPREVIR] | > 100 µM | > 100 µM | > 10 µM | 0.01 µM | 0.03 µM | > 100 µM | IC50 (Prothrombin): < 1 µM; IC90 (Prothrombin): < 1.4 µM; IC50 (Plasminogen): > 100 µM; IC90 (Plasminogen): > 100 µM; EC90 (Hepatitis C virus [2]): ≥ 100 µM; EC90 (Hepatitis C virus [3]): 1 µM; EC90 (Hepatitis C virus [4]): 4.8 µM; EC90 (Hepatitis C virus [5]): 0.9 µM; EC90 (Hepatitis C virus [6]): 4.7 µM; EC90 (Hepatitis C virus [7]): 7.7 µM; IC50 (Cathepsin S): > 100 µM; IC90 (Cathepsin S): > 100 µM; IC90 [8]: > 100 µM; IC50 (Neutrophil elastase): ≥ 100 µM; EC90 (Hepatitis C virus [9]): > 100 µM; EC90 (Hepatitis C virus [10]): 5.6 µM
5 | CC(C)(C)[C@H](NC(=O)[C@@H](NC(=O)c1cnccn1)C1CCCCC1)C(=O)N1CC2(Cc3ccccc3C2)C1C(=O)NC(CC1CCC1)C(=O)C(=O)NC1CC1 (stereo partly specified) | 29 µM | > 100 µM | – | 0.7 µM | 1 µM | 43 µM | –
6 | CCCC(NC(=O)C1N(C(=O)[C@@H](NC(=O)[C@@H](NC(=O)c2cnccn2)C2CCCCC2)C(C)(C)C)CC12CCCCC2)C(=O)C(=O)NCCF (stereo partly specified) | 32 µM | 21 µM | > 10 µM | 5.4 µM | 9.7 µM | 5.4 µM | –
7 | CCCC(NC(=O)C1CCN1C(=O)[C@@H](NC(=O)[C@@H](NC(=O)c1cnccn1)C1CCCCC1)C(C)(C)C)C(=O)C(=O)NC1CC1 (stereo partly specified) | > 100 µM | > 100 µM | > 10 µM | > 10 µM | > 10 µM | > 100 µM | –
8 | CCCC(NC(=O)C1CCN1C(=O)[C@@H](NC(=O)[C@@H](NC(=O)c1cnccn1)C1CCCCC1)C(C)(C)C)C(=O)C(=O)NCCF (stereo partly specified) | 80 µM | > 100 µM | > 10 µM | > 10 µM | > 10 µM | 52 µM | –
9 | CCCC(NC(=O)C1N(C(=O)[C@@H](NC(=O)CC(C)(C)C)C(C)(C)C)CC12Cc1ccccc1C2)C(=O)C(=O)NC1CC1 (stereo partly specified) | 44 µM | 46 µM | > 10 µM | > 10 µM | > 10 µM | 35 µM | –
10 | CCCC(NC(=O)C1N(C(=O)[C@@H](NC(=O)Nc2ccc(OC)cc2)C(C)(C)C)CC12Cc1ccccc1C2)C(=O)C(=O)NC1CC1 (stereo partly specified) | 22 µM | 43 µM | > 10 µM | > 10 µM | > 10 µM | – | –
11 | CCCC(NC(=O)C1CCN1C(=O)[C@@H](NC(=O)[C@@H](NC(=O)c1cnccn1)C1CCCCC1)C(C)(C)C)C(=O)C(=O)NCCOC (stereo partly specified) | > 100 µM | > 100 µM | > 10 µM | > 10 µM | > 10 µM | 38 µM | –
12 | CCCC(NC(=O)C1N(C(=O)[C@@H](NC(=O)C2CCCCC2)C(C)(C)C)CC12Cc1ccccc1C2)C(=O)C(=O)NC1CC1 (stereo partly specified) | 31 µM | 43 µM | 10 µM | > 10 µM | > 10 µM | 22 µM | –
13 | CCCC(NC(=O)C1N(C(=O)[C@@H](NC(=O)NC2CCCC2)C(C)(C)C)CC12Cc1ccccc1C2)C(=O)C(=O)NC1CC1 (stereo partly specified) | > 100 µM | 95 µM | > 10 µM | > 10 µM | > 10 µM | – | –
14 | C=CCNC(=O)C(=O)C(CCC)NC(=O)C1CCN1C(=O)[C@@H](NC(=O)[C@@H](NC(=O)c1cnccn1)C1CCCCC1)C(C)(C)C (stereo partly specified) | 27 µM | > 100 µM | > 10 µM | > 10 µM | > 10 µM | 30 µM | –
15 | CCCC(NC(=O)C1N(C(=O)[C@@H](NC(=O)Nc2ccccc2)C(C)(C)C)CC12Cc1ccccc1C2)C(=O)C(=O)NC1CC1 (stereo partly specified) | 15 µM | 46 µM | > 10 µM | > 10 µM | > 10 µM | – | –
16 | CCCC(NC(=O)C1N(C(=O)[C@@H](NC(=O)NC2CCCCC2)C(C)(C)C)CC12Cc1ccccc1C2)C(=O)C(=O)NC1CC1 (stereo partly specified) | 30 µM | 44 µM | 8.2 µM | 8.9 µM | 30 µM | – | –
17 | CC(C)(C)[C@H](NC(=O)NC1CCCCC1)C(=O)N1CC2(Cc3ccccc3C2)C1C(=O)NC(CC1CCC1)C(=O)C(=O)NC1CC1 (stereo partly specified) | 15 µM | 26 µM | 5.5 µM | 5.8 µM | 9.8 µM | 15 µM | –
